Experiment [1] in a line: SK-BR-3 cell growth inhibitors, pilot screen, 24 h, human (AID 572;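 active = viability at or below 10% of carrier control in both of two separate runs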;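 note: compound exposure lasted between 18 and 24 h rather than exactly 24 h; 100% = carrier-treated control wells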). Conditions: SK-BR-3 viability, CellTiter-Glo luminescence, at 10 µM, stronger effect = lower value.
The nature of experiment [2]: HUVEC growth inhibition – cell-based, human, primary screen (AID 575).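 Note: 100% = median of untreated cell wells with 0.1% DMSO on each plate.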 Particulars: HUVEC proliferation, CellTiter-Glo luminescence, 72 h; at 10 µM; stronger effect = lower value. The essentials: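 Test system: primary human umbilical vein endothelial cells. Quantity: 1250 cells/well. Compound: single 10 µM dose, 0.1% DMSO, from 5x medium stock. Timing: 72 h treatment at 37 °C. Detection: ATP-based CellTiter-Glo luminescent read. Benchmarks: vehicle and MePR control wells. Format: 384-well plates coated with collagen.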

The nature of experiment [3]: growth inhibitors of H69AR lung tumor, primary screen, human, duplicate replicates (AID 580;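 active = viability at or under a set limit in both replicates, limit being median viability minus 3 SD, cut at about 48% in these data, passing the limit was not always enough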;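 note: 100% = mean luminescence of untreated wells and 0% = no signal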). Particulars: H69AR lung tumor cells viability, ATP luminescence, 72 h; at 10 µM; stronger effect = lower value.
Experiment [4] is described as follows: reversal of MRP1-mediated doxorubicin resistance, pilot screen, H69AR cells, doxorubicin co-treatment (AID 601;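 active = viability loss from added drug above about 55%, and viability with drug at most 40%, in both replicates, limit read from the data, passing the limit was not always enough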). Particulars: CellTiter-Glo, 72 h, at 10 µM; for differential viability (reversal): stronger effect = higher value.
The nature of experiment [5]: 384-well plate pilot, post-Golgi transport modulator project, inhibition of yeast transport mutant growth (AID 636; in the data active = inhibition above about 31%). Particulars: absorbance 615 nm, about 18 h, stronger effect = higher value.
Experiment [6] is described as follows: growth suppression of yeast trafficking mutant, preliminary HTS, modulators of trafficking downstream of Golgi apparatus project, 1536-format plate, OD 615 nm (AID 637; in the data active = inhibition above about 30%). Particulars: yeast transport mutant growth, absorbance 615 nm, 18 h; stronger effect = higher value.
Setting [7] is: H69AR cells + 2 uM doxorubicin, measured here: viability with 2 uM doxorubicin, stronger effect = lower value.
Setting [8] is: H69AR cells, compound alone cytotoxicity.

This note sets out measurements from PubChem BioAssay.

Calls of active or inactive are those of the source.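 Rule for the calls, unless noted: active = viability at or below 30% in both replicate assays; inconclusive = viability at or below 30% in just one of the two assays; inactive = the rest.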

In the case of `CCc1nnc(NC(=O)CSc2nc(-c3ccc(OC)cc3)ns2)s1`, the viability is 110% (inactive) in experiment [1]; 101% (inactive) in experiment [2]; 93.1% (inactive) in experiment [3]; 93.7% in experiment [4] (setting [7]); 93.1% in experiment [4] (setting [8]). Besides, the differential viability (reversal) in experiment [4] (H69AR cells + 2 uM doxorubicin) was -0.64% (inactive). Also, the results for the inhibition in experiment [5] and in experiment [6] were -5.07% (inactive) and 0.91% (inactive), respectively.

With `NC(=O)C1CCN(c2nc(-c3ccccc3)nc3ccccc23)CC1`, the viability was 114% (inactive) in experiment [1]; 77.2% (inactive) in experiment [2]; 66.3% (inactive) in experiment [3]; 69.2% in experiment [4] (setting [7]); 66.3% in experiment [4] (setting [8]). In experiment [4] (H69AR cells + 2 uM doxorubicin), the differential viability (reversal) was -2.88% (inactive). Besides, the inhibition in experiment [5] is -3.15% (inactive); in experiment [6], -4.03% (inactive).

On to `COCCNC(=O)C(c1ccc(C)o1)N(Cc1cccs1)C(=O)c1snc(C(N)=O)c1N` (stereo unspecified), for which the viability in experiment [1] was 87% (inactive); in experiment [2], 86.8% (inactive); in experiment [3], 86.4% (inactive); in experiment [4] (setting [7]), 86%; in experiment [4] (setting [8]) it was 86.4%. Also, the differential viability (reversal) in experiment [4] (H69AR cells + 2 uM doxorubicin) was 0.375% (inactive). Moreover, the inhibition was 4% (inactive) in experiment [5] and 12.7% (inactive) in experiment [6].

As to `CN(Cc1nc(-c2ccncc2)no1)S(=O)(=O)c1ccc(Cl)cc1`, the viability in experiment [1] was 115% (inactive); in experiment [2], 87.2% (inactive); in experiment [3] it was 88.9% (inactive); in experiment [4] (setting [7]), 98%; in experiment [4] (setting [8]) it was 88.9%. The differential viability (reversal) in experiment [4] (H69AR cells + 2 uM doxorubicin) was -9.07% (inactive). In addition, the inhibition is 1.78% (inactive) in experiment [5] and 13.6% (inactive) in experiment [6].

Turning to `CCn1cc(C(=O)NCc2ccco2)c(=O)c2cc(F)c(N3CCN(C(=O)c4ccco4)CC3)cc21`, the viability in experiment [1] was 94% (inactive); in experiment [2], 62.4% (inactive); in experiment [3] it was 58.6% (inactive); in experiment [4] (setting [7]), 17.7%; in experiment [4] (setting [8]), 58.6%. For the same compound, the differential viability (reversal) in experiment [4] (H69AR cells + 2 uM doxorubicin) was 40.8% (inactive). For the same compound, the values for the inhibition in experiment [5] and in experiment [6] were -7.4% (inactive) and -1.45% (inactive), respectively.

Consider `COc1cc(C(=O)OCc2cc3ccccc3[nH]c2=O)cc(OC)c1OC`, for which the viability in experiment [1] was 117% (inactive); in experiment [2] it was 68.6% (inactive); in experiment [3], 82.4% (inactive); in experiment [4] (setting [7]), 71.1%; in experiment [4] (setting [8]), 82.4%. In addition, in experiment [4] (H69AR cells + 2 uM doxorubicin), the differential viability (reversal) is 11.3% (inactive). Further, the inhibition is -2.8% (inactive) in experiment [5] and -2.91% (inactive) in experiment [6].

Regarding `Cc1nc2cc(C(=O)O)ccc2n1-c1ccc(F)cc1F`, the viability in experiment [1] is 120% (inactive); in experiment [2], 94.3% (inactive); in experiment [3], 101% (inactive); in experiment [4] (setting [7]), 93.7%; in experiment [4] (setting [8]) it was 101%. Besides, in experiment [4] (H69AR cells + 2 uM doxorubicin), the differential viability (reversal) is 7.17% (inactive). For the same compound, the results for the inhibition in experiment [5] and in experiment [6] were -4.42% (inactive) and 2.62% (inactive), respectively.

`COc1cc(NS(=O)(=O)c2ccc(N)cc2)nc(OC)n1`: the viability was 109% (inactive) in experiment [1]; 80.7% (inactive) in experiment [2]; 100% (inactive) in experiment [3]; 88.4% in experiment [4] (setting [7]); 100% in experiment [4] (setting [8]). For the same compound, the differential viability (reversal) in experiment [4] (H69AR cells + 2 uM doxorubicin) was 11.7% (inactive). The inhibition in experiment [5] was 1.43% (inactive); in experiment [6], 3.83% (inactive).

Take `O=C(O)CCC(=O)NC1CCCCC1NC(=O)CCC(=O)O` (stereo unspecified): the viability is 104% (inactive) in experiment [1]; 111% (inactive) in experiment [2]; 99% (inactive) in experiment [3]; 91.6% in experiment [4] (setting [7]); 99% in experiment [4] (setting [8]). The differential viability (reversal) in experiment [4] (H69AR cells + 2 uM doxorubicin) is 7.37% (inactive). Further, the inhibition in experiment [5] is -5.47% (inactive); in experiment [6] it was 0.73% (inactive).

In the case of `Cc1nc(C)n(C(C)CC(=O)O)n1` (stereo unspecified), the viability in experiment [1] is 103% (inactive); in experiment [2], 127% (inactive); in experiment [3] it was 103% (inactive); in experiment [4] (setting [7]), 97.2%; in experiment [4] (setting [8]), 103%. In experiment [4] (H69AR cells + 2 uM doxorubicin), the differential viability (reversal) is 5.71% (inactive). In addition, the inhibition in experiment [5] is -4% (inactive); in experiment [6], 1.27% (inactive).

In the case of `CC(C)n1nc(C(=O)Nc2nc3ccc(S(C)(=O)=O)cc3s2)c2ccccc2c1=O`, the viability in experiment [1] was 87% (inactive); in experiment [2], 86.1% (inactive); in experiment [3], 67.8% (inactive); in experiment [4] (setting [7]), 72%; in experiment [4] (setting [8]), 67.8%. The differential viability (reversal) in experiment [4] (H69AR cells + 2 uM doxorubicin) is -4.21% (inactive). Also, the inhibition is -4.86% (inactive) in experiment [5] and 2.73% (inactive) in experiment [6].

For `O=S(=O)(NCc1ccccn1)c1ccc2c(c1)OCCO2`, the viability is 115% (inactive) in experiment [1]; 114% (inactive) in experiment [2]; 109% (inactive) in experiment [3]; 108% in experiment [4] (setting [7]); 109% in experiment [4] (setting [8]). Also, the differential viability (reversal) in experiment [4] (H69AR cells + 2 uM doxorubicin) was 0.755% (inactive). The inhibition is -0.81% (inactive) in experiment [5] and 0.18% (inactive) in experiment [6].

On to `CCC(=O)c1ccc(O)cc1`, for which the viability was 96% (inactive) in experiment [1]; 97% (inactive) in experiment [2]; 97.1% (inactive) in experiment [3]; 101% in experiment [4] (setting [7]); 97.1% in experiment [4] (setting [8]). Further, the differential viability (reversal) in experiment [4] (H69AR cells + 2 uM doxorubicin) was -3.6% (inactive). In addition, the inhibition in experiment [5] is -0.13% (inactive); in experiment [6], 3.33% (inactive).

`CC(CN(C)Cc1ccccc1)OC(=O)c1ccc2c(c1)OCCO2` (stereo unspecified): the viability in experiment [1] is 93% (inactive); in experiment [2] it was 85.3% (inactive); in experiment [3], 94.1% (inactive); in experiment [4] (setting [7]) it was 88.8%; in experiment [4] (setting [8]), 94.1%. Besides, the differential viability (reversal) in experiment [4] (H69AR cells + 2 uM doxorubicin) is 5.22% (inactive). The results for the inhibition in experiment [5] and in experiment [6] were -7.67% (inactive) and 1.29% (inactive), respectively.

Turning to `CSc1c(CC(=O)NCCO)n(C)c2ccccc12`, the viability was 108% (inactive) in experiment [1]; 111% (inactive) in experiment [2]; 102% (inactive) in experiment [3]; 93.1% in experiment [4] (setting [7]); 102% in experiment [4] (setting [8]). In addition, the differential viability (reversal) in experiment [4] (H69AR cells + 2 uM doxorubicin) is 9.3% (inactive). Also, the inhibition in experiment [5] is -4.13% (inactive); in experiment [6], 0.91% (inactive).

In the case of `CCn1nnnc1SCC(=O)N1c2ccccc2CCc2ccccc21`, the viability is 86% (inactive) in experiment [1]; 99.1% (inactive) in experiment [2]; 86.7% (inactive) in experiment [3]; 92.6% in experiment [4] (setting [7]); 86.7% in experiment [4] (setting [8]). Also, the differential viability (reversal) in experiment [4] (H69AR cells + 2 uM doxorubicin) was -5.9% (inactive). In addition, the inhibition in experiment [5] is -9.07% (inactive); in experiment [6], -0.18% (inactive).

In the case of `COc1ccccc1OCCOCCn1cnc2ccccc2c1=O`, the viability in experiment [1] is 87% (inactive); in experiment [2] it was 93.8% (inactive); in experiment [3] it was 87.7% (inactive); in experiment [4] (setting [7]), 91.1%; in experiment [4] (setting [8]), 87.7%. Also, the differential viability (reversal) in experiment [4] (H69AR cells + 2 uM doxorubicin) was -3.44% (inactive). Moreover, the results for the inhibition in experiment [5] and in experiment [6] were -5.75% (inactive) and 0.97% (inactive), respectively.
